Screens from PubChem BioAssay.
Compounds with a hit are over-represented: about 1.6% of the library has one in this group of screens.
ABHD5 PLIN5 PPI: blocks binding of human ABHD5 to perilipin-5; 360,000 compounds, 0.78% hits; Split G. princeps luciferase complementation, luminescence, 4 h; Q00G26+Q8WTS1; inhibition, % at 4 µM;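 active = inhibition above the mean inhibition across every tested compound plus 3 SD, cut at about 22% in these data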;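 note: 0% = DMSO only wells and the 100% control is not disclosed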
Dynein cargo inh: dynein cargo transport inhibition | 3617.4 mouse cells, GR-EGFP nuclear translocation imaging; test concentration mostly 20 µM; stimulated with dexamethasone, 1 µM; hits give low values | z-score, hits read low | 220,000 compounds, 0.47% hits | AID 1381;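 active = plate z-score of nuclear minus cytoplasmic receptor signal below a set negative limit, without overly bright fluorescence or cell loss, cut at about -3.5 in these data, passing the limit was not always enough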;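 note: z-score of nuclear minus cytoplasmic ring GR-EGFP intensity difference per well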
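Buffer or medium: tet-free medium with charcoal-stripped serum / Also added: dexamethasone agonist, 1.0 µM final, for 30 min / Timing: induction 48 h, compound 1 h, agonist 30 min / Measured by: high-content fluorescence imaging after fixation / Read-out: nuclear-to-cytoplasmic GR-EGFP distribution per well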
Beta2AR agonist: agonists of human beta-2 adrenergic receptor inducing internalization; response, % (test concentration not listed); Am2.2-beta2AR cells, FAP receptor internalization, flow cytometry; 340,000 compounds, 0.43% hits; AID 504454; P07550;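 active = response above a set limit, near 3 SD of response in nonfluorescent compounds, cut at about 42% in these data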
Target sequence (P07550 whole entry, looked up): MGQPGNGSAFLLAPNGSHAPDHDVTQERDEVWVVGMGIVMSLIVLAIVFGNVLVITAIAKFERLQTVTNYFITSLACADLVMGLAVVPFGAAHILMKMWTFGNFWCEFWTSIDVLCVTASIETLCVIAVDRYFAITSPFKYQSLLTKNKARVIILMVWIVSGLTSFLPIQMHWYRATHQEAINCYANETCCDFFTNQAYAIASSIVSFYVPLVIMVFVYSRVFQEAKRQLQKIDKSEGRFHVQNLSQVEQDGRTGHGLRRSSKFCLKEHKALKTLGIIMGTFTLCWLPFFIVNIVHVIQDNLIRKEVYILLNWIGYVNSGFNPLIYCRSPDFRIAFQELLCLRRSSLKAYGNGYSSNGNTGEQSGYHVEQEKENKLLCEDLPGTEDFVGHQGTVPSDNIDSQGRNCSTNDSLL
TLR9-MyD88 inh: blocks human TLR9 binding to MyD88. CHO BLA complementation TLR9-MyD88, CCF4 FRET ratio. inhibition, % at 4.98 µM. 340,000 compounds, 0.21% hits. AID 504734. Q9NR96+Q99836;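 active = inhibition above the mean over all tested compounds plus 3 SD, cut at about 21% in these data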;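 note: 0% = DMSO only wells and 100% = clavulanate BLA inhibitor control wells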
TLR4 MyD88 comp: blocks binding of human TLR4 to MyD88; O00206+Q99836; HeLa CL3-4 TLR4/MyD88 BLA complementation, FRET ratio; inhibition, % at 8.4 µM; 200,000 compounds, 0.18% hits; in the data active = inhibition above about 25%;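 note: 0% = vehicle and 100% = reference inhibitor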
NOD2 RIPK2 PPI: blocks binding of human NOD2 to RIPK2. O43353. CHO BLA complementation NOD2-RIPK2, CCF4 ratio. AID 624267. 360,000 compounds, 0.38% hits. inhibition, % at 4.98 µM; in the data active = inhibition above about 21%;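 note: 0% = vehicle only and 100% = reference blocker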
ABHD5 PLIN5 conf: confirmation of human ABHD5-PLIN5 interaction inhibitors; shares compounds with ABHD5 PLIN5 PPI; biochemical ABHD5-PLIN5 interaction, luminescence; inhibition, % at 4 µM; 2,200 compounds, 67% hits; AID 651612; in the data active = inhibition above about 23%;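 note: 0% = DMSO vehicle wells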
HNF4 split-luc: counter-screen for ABHD5-PLIN5 inhibitors: HNF4 split-luciferase. shares compounds with ABHD5 PLIN5 PPI. 2,200 compounds, 77% hits. inhibition, % at 4 µM. HNF4 dimerization, luminescence, biochemical;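 active = mean inhibition across replicate wells exceeding the computed hit threshold, cut at about 13% in these data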;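 note: light from luciferase halves that rejoin when HNF4 fusion proteins dimerize; 0% = DMSO only wells and the 100% control is not given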
Active calls of the source: *; . = no result given; ! = a repeat was not active.

SMILES | ABHD5 PLIN5 PPI | Dynein cargo inh | Beta2AR agonist | TLR9-MyD88 inh | TLR4 MyD88 comp | NOD2 RIPK2 PPI | ABHD5 PLIN5 conf | HNF4 split-luc
Cc1cccc(N2C(N)=C(C#N)C(C#N)(C#N)C2c2ccccc2)c1 (configuration not stated) | 0.0 | -1.26 | 5.5 | -3.3 | -1.6 | 6.9 | . | .
O=C(N/N=C/c1ccc(N2CCCCC2)o1)c1ccccc1[N+](=O)[O-] | 25.9* | -1.11 | 5.3 | 2.7 | 15.3 | 5.0 | 38.2* | 66.5*
Oc1cc(Nc2ccccc2)cc2cccnc12 | -5.4 | . | -3.0 | -2.7 | . | 15.2 | . | .
CCCCCNC(=O)C(C1CC1)n1c(=O)c(-c2ccco2)nc2ccccc21 (configuration not stated) | 31.3* | . | . | . | . | 6.8 | 61.2* | 23.2*
CC1(C(=O)NCCc2c[nH]c3ccccc23)CCN1Cc1csc2ccccc12 (configuration not stated) | 4.8 | . | . | . | . | -15.5 | . | .
Cc1cccc(C(=O)Nc2ccc(C(=O)/C=C/c3cccnc3)cc2)c1 | 67.6* | 0.745 | 79.6* | 6.2 | 13.2 | 5.7 | 101.5* | 102.0*
O=C1NC(=O)/C(=C\c2ccc(N3CCOCC3)o2)N1 | 68.0* | 1.25 | -5.3 | -4.8 | -5.6 | 5.2 | 41.7* | 93.9*
COc1ccccc1C(=O)Oc1cc(C)[nH]c(=O)c1[N+](=O)[O-] | 0.1 | 3.36 | 1.7 | 1.6 | 0.7 | -8.5 | . | .
O=C(/C=C/c1ccccc1)COC(=O)c1ccccc1 | 59.3* | . | 9.8 | -0.1 | . | 3.0 | 80.3* | 92.3*
CC1CN(c2cc(=O)n(-c3ccccc3)c(=O)[nH]2)CC(C)O1 (configuration not stated) | 35.5* | -0.805 | 0.0 | 13.2 | -6.1 | 2.2 | 3.5 | 0.3
Cc1nn(Cc2ccccc2)c(N)c1C#N | -2.4 | -0.0661 | 4.1 | -15.8 | -2.9 | 12.1 | . | .
CCSc1nnc(NC(=O)c2nc(S(=O)(=O)Cc3ccc(F)cc3)ncc2Cl)s1 | 24.2* | . | 12.0 | 0.3 | . | 4.0 | 79.9* | 48.8*
CCCc1nc(C)c2c(=O)[nH]c(-c3cc(S(=O)(=O)N4CCN(CC)CC4)ccc3OCC)nn12 | 61.9* | . | 1.4 | -6.1 | . | -1.3 | 68.0* | 28.5*
NC(=O)c1cc(S(=O)(=O)NCc2ccc(Br)cc2)cs1 | -3.2 | . | 10.2 | 0.0 | . | -3.4 | . | .
CCOC(=O)/C(C#N)=C/c1cc2ccccc2nc1N1CCOCC1 | -4.1 | 1.06 | -5.2 | 3.2 | -0.8 | -10.2 | . | .
COc1ccc(/C(O)=C2\C(=O)C(=O)N(Cc3ccco3)C2c2cc(OC)ccc2OC)cc1 (configuration not stated) | 29.2* | -0.255 | 3.4 | 4.9 | -14.9 | 1.9 | 4.0 | 2.5
COc1ccc(N2C(=O)CC(Sc3nnc(-c4ccccc4)o3)C2=O)cc1 (configuration not stated) | 42.9* | -4.12* | 2.1 | 3.6 | 0.7 | 6.5 | 55.2* | 82.9*
NC(=NCCCCCCN=C(N)/N=C(\N)Nc1ccc(Cl)cc1)/N=C(\N)Nc1ccc(Cl)cc1 | 34.0*! | . | 7.0 | 4.2 | . | 10.3 | 26.2* | 2.0
COc1ccc(NC(=O)C(c2ccc(C#N)cc2)n2c(=O)c(-c3ccco3)nc3ccccc32)cc1 (configuration not stated) | 23.6* | . | . | . | . | 3.0 | 22.4* | 0.9
Cc1cccc(C(O)c2ncc(-c3ccccc3F)[nH]2)c1C (configuration not stated) | 5.0 | . | . | . | . | -4.3 | . | .
Cc1cc(C(F)(F)F)nn1Cc1ccc(C(=O)NCc2ccco2)o1 | 23.2* | 0.353 | -8.4 | -7.0 | -10.4 | 8.6 | 29.0* | 22.6*
NC(=O)c1nc2c([nH]c1=O)CCCC2 | -4.5 | . | . | -3.0 | . | -5.0 | . | .
CC(=O)OCC1=C(C(=O)O)N2C(=O)C(NC(=O)c3ccc(COc4c(C)cccc4Cl)o3)C2SC1 (configuration not stated) | 24.6* | -1.74 | 0.6 | 10.1 | -0.8 | 2.8 | 17.7 | 17.5*
OC[C@@H]1CN(Cc2ccc(F)cc2)C[C@H](n2cnc3c(N4CCOCC4)ncnc32)O1 | 2.8 | . | . | . | . | -9.1 | . | .
OCc1ccc(-c2cncc3nccn23)cc1 | 0.2 | . | . | . | . | -7.7 | . | .
SMILES | ABHD5 PLIN5 PPI | Dynein cargo inh | Beta2AR agonist | TLR9-MyD88 inh | TLR4 MyD88 comp | NOD2 RIPK2 PPI | ABHD5 PLIN5 conf | HNF4 split-luc
CCOc1cc(/C=C2\SC(N)=NC2=O)ccc1O | 11.4 | . | 11.4 | 4.4 | . | -6.5 | . | .
CC(C)/C=C1\CC/C(=C\c2cccnc2)C1=O | 39.1* | -3.21 | 5.2 | 3.9 | 13.6 | 0.2 | 74.7* | 58.0*
C[C@H](CO)N1C[C@H](C)[C@@H](CN(C)Cc2ccc(Cl)c(Cl)c2)Oc2c(NC(=O)Cc3ccccc3)cccc2C1=O | 26.3* | . | 12.1 | 5.2 | . | -6.3 | 4.7 | -0.1
CCCCC1Cc2[nH][nH]c(=O)c2C(c2ccc(Cl)cc2)O1 (configuration not stated) | 28.1* | . | . | . | . | 9.7 | 5.6 | 25.2*
CSc1nnc(C)c(/C=C/NOCc2cccc(F)c2)n1 | -5.7 | -1.24 | 11.9 | 7.7 | -8.6 | 1.9 | . | .
CC(CCc1ccccc1)NC(=O)COC(=O)c1ccc(NC(=O)CC#N)cc1 (configuration not stated) | 1.0 | . | -2.1 | -1.2 | . | -7.9 | . | .
CC(=O)Nc1cccc(-c2ccnc3c2CC(C)(C(=O)NCc2cccs2)O3)c1 (configuration not stated) | 0.6 | . | . | . | . | -21.9 | . | .
CN(C)c1ccc(C=c2c3ccccc3n3c2c2c([n+]3C)CCCC2)cc1 | 29.4* | . | 0.2 | 1.1 | . | 15.2 | 27.7* | 36.1*
Cc1cccc(NC(=O)CN2C(=O)N/C(=C/c3ccc(C)o3)C2=O)c1 | 61.2* | 1.14 | 9.1 | 2.2 | -8.1 | -6.3 | 35.2* | 98.7*
O=C(Nc1ccc(-c2nc3ccccc3[nH]2)cc1)C1CCCN(Cc2ccn[nH]2)C1 (configuration not stated) | -1.8 | . | . | -9.4 | . | 1.0 | . | .
N#Cc1sc2nc(C3CC3)cc(-c3ccccc3)c2c1N | -5.8 | -0.252 | -12.4 | 4.5 | 8.3 | 2.0 | . | .
O=C(O)CCC(C(=O)O)N1C(=O)C2C3CCC(C3)C2C1=O (configuration not stated) | -1.9 | . | . | 0.9 | . | -3.1 | . | .
CC(Oc1ccc(Br)cc1)C(=O)N1CCC(C(N)=O)CC1 (configuration not stated) | 45.0* | 1.37 | 1.4 | 6.2 | 12.4 | 2.3 | 9.7 | 6.6
N#CC1=C(N)Oc2cc(O)ccc2C1c1ccccc1 (configuration not stated) | -1.6 | 0.776 | -6.5 | 8.6 | -2.3 | 8.2 | . | .
CC(=O)Nc1cc2c(cc1Cl)-c1ccccc1C2O (configuration not stated) | 5.5 | . | -6.1 | -0.5 | . | -6.6 | . | .
